# Source: PubChem BioAssay
# dFosB act-1 = enhances mouse delta FosB homodimer DNA binding; activation, % at 25 µM; 340,000 compounds, 0.99% hits; AID 493131; purified delta FosB, TAMRA-CDK5 oligo fluorescence polarization; percent of positive-control signal above neutral wells; P13346;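 active = mean activation above about 17%, with every replicate also reaching it, limit read from the data, passing the limit was not always enough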
# CAL PDZ FP-1 = human CAL PDZ-peptide interaction inhibition | AID 504414 | inhibition, % at 20 µM | Q9HD26 | 330,000 compounds, 0.02% hits | purified CAL PDZ, TMR-peptide fluorescence polarization, 1 h;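 active = highest replicate inhibition of at least 40%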;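 also: plate controls were DMSO neutral control wells for no effect and unlabeled competitor peptide control wells for full effect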
#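 Material – purified CerCALP PDZ construct · Detection – FP readout, S and P plane fluorescence · Measure – percent inhibition from loss of millipolarization · Controls – unlabelled peptide for full inhibition, DMSO wells as neutral · Probe or stimulus – TMR-labelled reporter peptide T*-PRC34 bound in PDZ groove · Times – 1 h at RT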
# CAL PDZ FP-2 = blocks peptide binding to the human CAL PDZ domain. purified CAL PDZ, TMR-peptide fluorescence polarization, 1 h. 300,000 compounds, 0.92% hits. inhibition, % at 24.9 µM;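 active = mean inhibition of at least 30% with at least half of replicates also reaching 30%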;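 also: 0% = DMSO neutral control and 100% = excess unlabeled competitor peptide PRC23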
# SR-BI DiI inh = mouse SR-BI HDL lipid transfer inhibition; inhibition, % at 12.5 µM; 320,000 compounds, 0.96% hits; ldlA[mSR-BI] CHO cells, DiI-HDL uptake fluorescence, 3 h; Q61009; AID 488896;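 active = mean replicate inhibition of at least 70% and a set share of replicates each scoring 70 or more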;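 also: 0% = median of neutral control wells and 100% = median of positive control wells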
# Target sequence (Q61009 whole entry, looked up): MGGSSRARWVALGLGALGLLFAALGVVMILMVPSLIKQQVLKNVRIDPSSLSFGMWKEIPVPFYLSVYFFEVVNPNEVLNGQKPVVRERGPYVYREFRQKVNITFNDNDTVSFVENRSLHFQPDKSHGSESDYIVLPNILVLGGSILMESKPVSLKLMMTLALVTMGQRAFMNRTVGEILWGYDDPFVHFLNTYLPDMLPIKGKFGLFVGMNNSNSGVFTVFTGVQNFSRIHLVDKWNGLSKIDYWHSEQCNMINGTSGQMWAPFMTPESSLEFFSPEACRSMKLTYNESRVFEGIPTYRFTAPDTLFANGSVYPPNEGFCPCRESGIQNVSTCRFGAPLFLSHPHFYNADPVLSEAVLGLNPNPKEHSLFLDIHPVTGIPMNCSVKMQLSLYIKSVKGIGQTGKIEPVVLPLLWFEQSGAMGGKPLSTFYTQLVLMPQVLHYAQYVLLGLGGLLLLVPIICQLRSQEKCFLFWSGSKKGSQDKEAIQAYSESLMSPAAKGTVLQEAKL
# SR-BI DiI-HDL act = activators of SR-BI mediated HDL lipid uptake | CHO ldlA[mSR-BI] cells, DiI-HDL uptake fluorescence, 3 h; 100 = double the neutral-control signal | activation, % at 12.5 µM | 320,000 compounds, 0.096% hits | AID 504775;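 active = mean replicate activation of at least 60% and every replicate at or above 60%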;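 also: 0% = median plate neutral-control signal and 100% = twice that signal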
#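 Assay system: LDL receptor-deficient CHO ldlA cells overexpressing murine SR-BI / Medium: BSA-supplemented, HEPES-buffered Ham's F12, pH 7.4 / Probe or stimulus: DiI-labelled HDL at 10 µg/mL final / Timing: compound with DiI-HDL co-incubation, 3 h at 37 °C / Technique: bottom-read cell fluorescence after medium removal, ex 550/em 595 nm / Measure: HDL uptake via cellular fluorescence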
# dFosB act-2 = delta FosB (mouse) homodimer activation; shares compounds with dFosB act-1; purified delta FosB, TAMRA-CDK5 oligo fluorescence polarization; normalised: neutral wells 0, positive control 100; activation, % at 24.9 µM; 2,400 tested, under 10 active;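 active = highest replicate activation at or above 34% and every replicate reaching that threshold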;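 also: higher polarization means more probe DNA bound by delta FosB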
# Starred values were filed as active, the others as inactive; ? = inconclusive; nt = no result shown. Hits are enriched below; roughly 2.8% of the tested compounds scored in any of these assays.
SMILES,dFosB act-1,CAL PDZ FP-1,CAL PDZ FP-2,SR-BI DiI inh,SR-BI DiI-HDL act,dFosB act-2
Cc1cc(N/N=C/c2ccccc2Cl)nc(NCc2ccccc2)n1,51*,-1,-3,14,-14,4
Cc1ccc(C(=O)NCC(c2ccco2)N2CCc3ccccc32)cc1 (stereo not drawn),3,-2,0,16,-16,nt
CC1(C)C(=O)Nc2ccccc2N1C(=O)COC(=O)c1ccc([N+](=O)[O-])o1,0,1,0,3,-3,nt
CN(CCc1cn[nH]c1)Cc1nc(Cc2ccccc2)no1,-3,0,-2,-15,15,nt
COc1cc2nc(N(CCCN(C)C)C(=O)c3ccc(S(=O)(=O)N4CCc5ccccc5C4)cc3)sc2cc1OC,5,-2,-2,14,-14,nt
Cc1sc(NC(=O)CSc2nnc(COc3ccc(Cl)cc3)n2C)c(C#N)c1C,22*,-2,-2,22,-22,2
CCOc1ccc(CCN2C(=S)N([C@@H](CC(C)C)CN3CCCC3CN3C(=S)NC[C@@H]3CC(C)C)C[C@@H]2Cc2ccc(O)cc2)cc1 (stereo partly drawn),37*,0,1,-8,8,3
Cc1ccc(NC(=O)CSc2nc3nc(C)cc(C)c3c(=O)[nH]2)cc1,22*,nt,37*,-16,16,4
CCOc1ccc(-c2nnn(CC(=O)Nc3ccccc3OC)n2)cc1OCC,59*,-1,-1,33,-33,0
Cn1ncc(Br)c1NC(=O)CSc1ccc(Cl)cc1,-8,-1,-2,nt,nt,nt
COc1ccc(-c2cc(C(=O)Nc3ccccc3O)c3ccccc3n2)cc1OC,-12,0,2,30,-30,nt
O=C(N/N=C/c1c[nH]c2ccccc12)c1cc(-c2ccccc2)n[nH]1,-11,-1,-1,34,-34,nt
CCc1ccccc1NC(=O)CN(C)C(=O)COC(=O)c1ccco1,7,0,9,-8,8,nt
N#CCCN(C(=O)COC(=O)C1CCN(S(=O)(=O)c2cccs2)CC1)c1ccccc1,-4,-1,nt,7,-7,nt
CC(C)(C)OC(=O)NCc1ccc(NC(=O)c2nc[nH]c2C(=O)NCCNC(=O)c2[nH]cnc2C(=O)Nc2ccc(CNC(=O)OC(C)(C)C)cc2)cc1,40*,-1,-5,-14,14,2
O=C1Nc2c(Br)cc(Br)c3cccc1c23,90*,-2,0,1,-1,3
O=C(C[C@H]1C/C=C\CC[C@@H](Cc2ccc(F)cc2)C(=O)O[C@@H](c2ccccc2)CNC1=O)N[C@@H](CO)Cc1ccccc1,116*,0,-1,1,-1,0
C[C@]12CC[C@H](O)CC1=C[C@H](O)C1C2CC[C@@]2(C)C1CC[C@@]2(O)C#Cc1ccc(CN)cc1 (stereo partly drawn),24*,-1,0,3,-3,3
C#C[C@]1(O)CC[C@H]2[C@@H]3CCC4=C(CCC(=O)C4)[C@H]3CC[C@@]21C,8,0,0,-1,8,nt
CN1/C(=C/C(=O)CSc2ccccc2C(=O)O)C(C)(C)c2ccccc21,19*,-1,12,nt,nt,-1
CC(C)CN(C(=O)COC(=O)c1ccc(Br)cc1)c1c(N)n(Cc2ccccc2)c(=O)[nH]c1=O,51*,-3,-4,-3,3,-1
COc1ccc(-c2nnn(CC(=O)NCc3cccs3)n2)cc1OC,30*,-1,2,4,-4,-2
CN(C)CCCN1C(=O)c2cc3ccccc3cc2C1=O,12,1,10,-10,10,nt
COc1cc(CCC(=O)N2CCN(c3ncccn3)CC2)cc(OC)c1OC,6,0,-4,-9,9,nt
CN(C[C@@H](CC1CCCCC1)N(C[C@H](Cc1ccccc1)N(CCc1ccccc1)N=O)N=O)N=O,-5,1,1,-31,31,nt
SMILES,dFosB act-1,CAL PDZ FP-1,CAL PDZ FP-2,SR-BI DiI inh,SR-BI DiI-HDL act,dFosB act-2
CCOC(=O)c1c(CNCCN(CC)CC)n(C)c2cc(Br)c(OC)cc12,24*,-3,-7,-8,8,?
CCc1cc(C(=O)OC)c(NC(=O)CN2CCN(C(=O)C3CCCO3)CC2)s1 (stereo not drawn),-6,-1,-1,-14,14,nt
O=C(OCC(=O)c1ccccc1)C1=NN(c2ccccc2)C(=O)CC1,-4,0,nt,-11,11,nt
CCc1ccc2nc(N(CCCN(C)C)C(=O)c3ccc(S(=O)(=O)N4CCCc5ccccc54)cc3)sc2c1,23*,-2,-2,-12,12,7
O=C(CN1C(=O)S/C(=C\c2ccc(Cl)cc2)C1=O)NC1C=CS(=O)(=O)C1 (stereo not drawn),20*,-1,-7,6,-6,5
Cc1ccc(C(=O)Nc2cccc(C(F)(F)F)c2)cc1NC(=O)c1nccn1C,27*,0,-2,30,-30,-1
CCOc1ccc(/C=N/NC(=O)c2nnn(-c3nonc3N)c2-c2cccs2)cc1,10,0,-4,63,-63,nt
COc1ccc(OCC(=O)Nc2nc3ccc(NC(C)=O)cc3s2)cc1,23*,-1,nt,42,-42,8
Cc1c(Cl)cccc1NC(=O)CSc1nc2ncc(Cl)cc2[nH]1,11,-1,-19,-57,57,nt
Cc1ccc(NC(=O)Cn2c(=O)c3cccn3c3ccccc32)c(C)c1,46*,-2,-3,-8,8,6
COc1ccc(C(=O)CN2CCN(CCN3C(=O)c4cccc5cccc(c45)C3=O)CC2)cc1,42*,-2,-4,46,-46,7
Cc1ccccc1Cn1c(=O)n(-c2ccccc2)c(=O)c2ccc(C(=O)NCc3ccco3)cc21,45*,0,nt,-19,19,1
CCCNC(=O)C(Cc1ccc(F)cc1)NC(=O)c1ccc(C#N)cc1 (stereo not drawn),2,0,-1,10,-10,nt
O=C(CSc1nc(C2CC2)nc2ccccc12)Nc1ccccc1N1CCOCC1,-9,-23,1,-7,7,nt
COc1ccc2[nH]c(C(=O)N/N=C/c3ccccc3OC)cc2c1,-11,0,-1,nt,nt,nt
COc1ccc(CCN2CC(C(=O)Nc3cc(F)ccc3F)CC2=O)cc1OC (stereo not drawn),-11,-1,-6,15,-15,nt
Cc1ccc(O)c(Nc2nc(-c3ccccc3)nc3ccccc23)c1,-4,0,nt,43,-43,nt
CCOC(=O)c1c(NC(=O)C2c3ccccc3Oc3ccccc32)sc(C(N)=O)c1C,32*,1,-8,35,-35,2
CC(C)[C@@H]1CN=C(N)N1C[C@@H]1CCCN1C[C@H](C)N1C[C@@H](Cc2ccccc2)N(CCc2ccc(Cl)c(Cl)c2)C1=N,20*,-2,-8,2,-2,-1
O=C1Cc2c([nH]c3ccc([N+](=O)[O-])cc23)-c2ccccc2N1,31*,0,-2,7,-7,3
COc1ccc(/C=C/c2nc(N)nc(-c3ccccc3O)n2)cc1OC,10,-2,1,50,-50,nt
